Reference: ChEMBL document CHEMBL1123103, “Pyrimidinones. 1. 2-Amino-5-halo-6-aryl-4(3H)-pyrimidinones. Interferon-inducing antiviral agents” (1985)

How the values were obtained:
Type in all cases: functional
[1] = system: Vesicular stomatitis virus; test: Evaluation for serum interferon response from a single 800 mg/kg intraperitoneal administration in vesicular stomatitis virus on […] cells.
Method in brief: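 Mice got a single ip 800 mg/kg dose. Blood was drawn 3, 6, 8 and 12 h later from five mice per group and pooled. Interferon titer was measured by plaque reduction with vesicular stomatitis virus on L929 cells. Titer is the reciprocal serum dilution cutting plaques by 50% versus untreated cultures. Peak response within 24 h was banded: ≥2000, ~500-1000, ~50-500, ~10-50 U/mL.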

Semliki Forest virus [2] = test: Effective dose administered subcutaneously againist Forest virus infected mice; conditions: sc
Method in brief: (§1)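 ICR or CD-1 mice of both sexes got one drug dose by the route in the line (ip, po or sc). The drug was a suspension in 0.9% NaCl or in a CMC/polysorbate 80/benzyl alcohol/NaCl vehicle. […] Deaths were recorded daily for 6 days, 24 mice/group. ED50 is the minimal dose protecting 50% of mice, by probit analysis.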

Semliki Forest virus [3] = test: Antiviral activity against Forest virus (SFV); method in brief: as §1
Semliki Forest virus [4] = test: Effective dose administered perorally againist Forest virus infected mice; conditions: po; method in brief: as §1
Human alphaherpesvirus 1 = test: Intraperitoneal administration against herpes simplex virus type-1 (HSV-1) infected mice
Method in brief: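 ICR or CD-1 mice got drug ip in saline as the total daily dose (mg/kg/day). It was split into doses at -40, -28, -20, -3 and +3 h relative to ip inoculation with 5.6×10^4 pfu HSV-1. Mice were followed for 22 days, 15/group. Protection index = (control mortality − treated mortality)/control mortality; >0.25 counted active. Only the lowest protective dose is recorded.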

Row | Compound | IFN [1] | ED50 (Semliki Forest virus [2]) | ED50 (Semliki Forest virus [3]) | ED50 (Semliki Forest virus [4]) | Protection index (Human alphaherpesvirus 1)
1 | Nc1nc(O)c(Cl)c(-c2cccc([N+](=O)[O-])c2)n1 | 50 units/mL | 380 mg/kg | 140 mg/kg | > 400 mg/kg | 0.92
2 | CCOCCOc1cccc(-c2nc(N)nc(O)c2Br)c1 | – | – | – | – | 0.55
3 | Nc1nc(O)c(Br)c(-c2cc(F)ccc2F)n1 | >=2000 ml | – | 165 mg/kg | > 400 mg/kg | 0
4 | COc1cc(OC)cc(-c2nc(N)nc(O)c2Cl)c1 | – | – | 90 mg/kg | – | –
5 | COc1ccccc1-c1nc(N)nc(O)c1I | 50 units/mL | 120 mg/kg | 25 mg/kg | > 400 mg/kg | 0.69
6 | Nc1nc(O)c(I)c(-c2cc(Cl)cc(Cl)c2)n1 | 50 units/mL | 225 mg/kg | 140 mg/kg | > 400 mg/kg | 0.4
7 | Nc1nc(O)c(Br)c(-c2cccc(I)c2)n1 | – | > 400 mg/kg | 355 mg/kg | 170 mg/kg | –
8 | Nc1nc(O)c(I)c(-c2cccc(C(F)(F)F)c2)n1 | >=2000 ml | > 400 mg/kg | 160 mg/kg | > 400 mg/kg | 0.36
9 | COc1ccccc1-c1nc(N)nc(O)c1Br | 50 units/mL | 100 mg/kg | 15 mg/kg | > 400 mg/kg | 0.92
10 | Nc1nc(O)c(Cl)c(-c2cc(Cl)ccc2Cl)n1 | >=2000 ml | 115 mg/kg | 120 mg/kg | 200 mg/kg | 0.47
11 | Nc1nc(O)c(I)c(-c2cccc(F)c2F)n1 | >=2000 ml | – | > 400 mg/kg | 365 mg/kg | 0.34
12 | Nc1nc(O)c(Br)c(-c2cccc([N+](=O)[O-])c2)n1 | – | > 400 mg/kg | 140 mg/kg | > 400 mg/kg | 0.53
13 | Nc1nc(O)c(I)c(-c2cccc(I)c2)n1 | 50 units/mL | – | 125 mg/kg | – | 0.53
14 | Nc1nc(O)c(I)c(-c2cccnc2)n1 | 50 units/mL | 175 mg/kg | 130 mg/kg | > 400 mg/kg | 0
15 | Nc1nc(O)c(I)c(-c2cc(Cl)ccc2Cl)n1 | >=2000 ml | 115 mg/kg | 305 mg/kg | 75 mg/kg | 0
16 | Nc1nc(=O)c(Br)c(-c2ccccc2)[nH]1 [BROPIRIMINE] | – | 50 mg/kg | 100 mg/kg | 100 mg/kg | 0.6
17 | Nc1nc(O)c(I)c(-c2cc(F)ccc2F)n1 | >=2000 ml | – | 95 mg/kg | > 400 mg/kg | 0
18 | Nc1nc(O)c(I)c(-c2ccncc2)n1 | – | > 400 mg/kg | 365 mg/kg | > 400 mg/kg | –
19 | Nc1nc(O)c(Br)c(-c2ccco2)n1 | 50 units/mL | > 400 mg/kg | 295 mg/kg | > 400 mg/kg | 0.14
20 | Nc1nc(O)c(Cl)c(-c2cccc3ccccc23)n1 | – | > 400 mg/kg | 80 mg/kg | > 400 mg/kg | 0.54
21 | Nc1nc(O)c(I)c(-c2ccccn2)n1 | >=2000 ml | > 400 mg/kg | 215 mg/kg | 235 mg/kg | –
22 | Nc1nc(O)c(I)c(-c2ccc(F)cc2)n1 | >=2000 ml | 250 mg/kg | 245 mg/kg | 260 mg/kg | 0.29
23 | Nc1nc(O)c(Cl)c(-c2ccc(Cl)c(Cl)c2)n1 | – | > 400 mg/kg | 225 mg/kg | > 400 mg/kg | 0
24 | Nc1nc(O)c(I)c(-c2cccc([N+](=O)[O-])c2)n1 | >=2000 ml | 155 mg/kg | 90 mg/kg | > 400 mg/kg | 0.6
25 | Nc1nc(O)c(Cl)c(-c2ccc(F)cc2)n1 | – | 355 mg/kg | 300 mg/kg | > 400 mg/kg | 0.85
26 | COc1ccccc1-c1nc(N)nc(O)c1Cl | 50 units/mL | – | 20 mg/kg | > 400 mg/kg | 0.53
27 | Nc1nc(O)c(Br)c(-c2ccoc2)n1 | – | – | > 400 mg/kg | – | –

Row | Compound | IFN [1] | ED50 (Semliki Forest virus [2]) | ED50 (Semliki Forest virus [3]) | ED50 (Semliki Forest virus [4]) | Protection index (Human alphaherpesvirus 1)
28 | Nc1nc(O)c(Br)c(-c2cc(Cl)ccc2Cl)n1 | >=2000 ml | > 400 mg/kg | 180 mg/kg | > 400 mg/kg | –
29 | Nc1nc(O)c(Cl)c(-c2cccc(O)c2)n1 | – | – | – | – | 0.5
30 | COc1cc(OC)cc(-c2nc(N)nc(O)c2Br)c1 | – | – | 15 mg/kg | – | –
31 | Cc1ccccc1-c1nc(N)nc(O)c1I | – | 205 mg/kg | 175 mg/kg | > 400 mg/kg | 0.13
32 | Nc1nc(O)c(Br)c(-c2cnccn2)n1 | – | 365 mg/kg | 65 mg/kg | > 400 mg/kg | –
33 | Nc1nc(O)c(Cl)c(-c2ccccc2O)n1 | – | – | – | – | 0.61
34 | Nc1nc(O)c(I)c(-c2ccc(OCc3ccccc3)cc2)n1 | – | – | > 400 mg/kg | – | –
35 | Nc1nc(O)c(Br)c(-c2ccccc2Cl)n1 | – | – | 285 mg/kg | – | –
36 | COc1cc(OC)cc(-c2nc(N)nc(O)c2I)c1 | – | – | 55 mg/kg | – | –
37 | Nc1nc(O)c(Br)c(-c2cccnc2)n1 | – | > 400 mg/kg | 75 mg/kg | > 400 mg/kg | 0.45
38 | Nc1nc(O)c(Cl)c(-c2cc(F)cc(F)c2)n1 | 50 units/mL | – | 185 mg/kg | > 400 mg/kg | 0.5
39 | CCOc1cccc(-c2nc(N)nc(O)c2Cl)c1 | – | – | – | – | 0.13
40 | Nc1nc(O)c(Cl)c(-c2ccccc2Cl)n1 | 50 units/mL | – | 300 mg/kg | – | –
41 | Nc1nc(O)c(Br)c(-c2ccccn2)n1 | >=2000 ml | 65 mg/kg | 75 mg/kg | 310 mg/kg | –
42 | CCOc1cccc(-c2nc(N)nc(O)c2Br)c1 | – | – | – | – | 0.4
43 | Nc1nc(O)c(I)c(-c2ccc(C(=O)O)cc2)n1 | – | – | 380 mg/kg | – | –
44 | Nc1nc(O)c(Br)c(-c2cc(F)cc(F)c2)n1 | 50 units/mL | – | 150 mg/kg | – | 0
45 | Nc1nc(O)c(Cl)c(-c2ccco2)n1 | – | – | 120 mg/kg | – | –
46 | Nc1nc(O)c(Br)c(-c2cccc(F)c2F)n1 | >=2000 ml | – | 115 mg/kg | 330 mg/kg | 0.54
47 | CCOc1cccc(-c2nc(N)nc(O)c2I)c1 | – | – | – | – | 0
48 | Cc1ccccc1-c1nc(N)nc(O)c1Br | – | > 400 mg/kg | 60 mg/kg | > 400 mg/kg | 0.2
49 | Nc1nc(O)c(Br)c(-c2ccc(Cl)c(Cl)c2)n1 | – | > 400 mg/kg | 215 mg/kg | > 400 mg/kg | 0.29
50 | Nc1nc(O)c(I)c(-c2c(F)cccc2F)n1 | – | – | 285 mg/kg | – | –
51 | Nc1nc(O)c(I)c(-c2cc(F)cc(F)c2)n1 | >=2000 ml | – | 230 mg/kg | > 400 mg/kg | 0
52 | Nc1nc(O)c(I)c(-c2ccccc2Cl)n1 | – | – | 90 mg/kg | – | 0.13
53 | CCOCCOc1cccc(-c2nc(N)nc(O)c2I)c1 | – | – | – | – | 0.21
